Where two headings read alike, the source gives them in different places.
Assays:
histamine H1 receptor = settings: animal tissues with a high density of H1 receptors; cited from earlier work
[1] = system: organic cation transporter 2 (OCT2); settings: cited from earlier work
[2] = doses up to 40 mg; cited from earlier work
[3] = assay type: in vivo, human; settings: for CL renal / AUC(0-inf) / Cmax / Tmax / AUC(0-t) / CL/F / Vd/F / half-life / k el: human, 20 mg; for CL renal: plasma and urine, CLR; for AUC(0-inf) / Cmax / Tmax / AUC(0-t) / CL/F / Vd/F / half-life / k el: plasma; for AUC(0-t): AUClast, fasted, n = 6; for CL/F: CLP/F; for Vd/F: Vz/F; for half-life: t½β; for k el: λz
Summary of the method: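 Single oral 20 mg tablet given fasted (8–10 h) to groups of six subjects stratified by iothalamate GFR (>80, 50–80, 30–50, ≤30 mL/min/1.73 m2). Heparinised blood was drawn pre-dose and 0.25–72 h post-dose; plasma was spun at 1,500×g, 4–8 °C, then frozen. AUClast used the trapezoidal rule, AUC∞ = AUClast + Clast/ke, and CLP/F = dose/AUC∞. Ratios to the healthy group came from ln-transformed ANOVA least-squares means with 90 % CI.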

Safety evaluations = assay type: in vivo, human
Summary of the method: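 Four groups (n = 6) were assigned by iothalamate GFR: >80, 50–80, 30–50 and ≤30 mL/min/1.73 m2. Each subject took one oral 20 mg tablet with 200 mL water after an 8–10 h fast. ECG (12-lead) was recorded pre-dose, 1 and 24 h, with QTcF and QTcB. Vital signs were taken daily. Hematology, biochemistry and urinalysis were done at screening, pre-dose and 72 h. AEs were coded by MedDRA 11.0, and results summarised descriptively.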

[4] = compared among the renal impairment groups; cited from earlier work
[5] = system: organic anion transporter 1 (OAT1); settings: cited from earlier work
[6] = system: human breast cancer resistance protein (BCRP); settings: cited from earlier work
[7] = Urine concentrations / urinary excretion of bilastine after a single oral dose; assay type: in vivo, human; settings: for Urine concentrations of bilastine: mean ± SD
Summary of the method: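 Subjects were grouped by iothalamate GFR (n = 6 each) and received one fasted oral 20 mg tablet. Urine was pooled over 0–12, 12–24, 24–48 and 48–72 h post-dose and kept refrigerated during each interval. Total volume was measured per interval, and aliquots were stored at −20 °C. Ae is the total unchanged drug over the whole collection, and CLR = Ae/AUC over a defined period.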

[8] = system: histamine receptor subtypes H2, H3, and H4; settings: at a high concentration; cited from earlier work
[9] = system: 30 other receptors (including muscarinic receptors); settings: at a high concentration; cited from earlier work
[10] = system: organic anion transporter 3 (OAT3); settings: cited from earlier work
[11] = cited from earlier work
[12] = single 80 mg oral dose; 95 % CI 3,174.7–6278.4; cited from earlier work
[13] = group 2: mild vs group 1: healthy
[14] = group 3: moderate vs group 1: healthy
[15] = group 4: severe vs group 1: healthy
[16] = po, Group 1: healthy, single oral 20 mg, mean ± SD
[17] = po, Group 2: mild, single oral 20 mg, mean ± SD
[18] = po, Group 3: moderate, single oral 20 mg, mean ± SD
[19] = po, Group 4: severe, single oral 20 mg, mean ± SD
[20] = oral, geometric LS mean, Test group 2: mild, ANOVA
[21] = oral, geometric LS mean, Test group 4: severe, ANOVA

CCOCCn1c(C2CCN(CCc3ccc(C(C)(C)C(=O)O)cc3)CC2)nc2ccccc21 [bilastine, 2-[4-(2-(4-(1-(2-ethoxyethyl)-1H-benzimidazol-2-yl)piperidin-1-yl)ethyl)phenyl]-2-methylpropionic acid]
affinity for H1 receptors relative to cetirizine (histamine H1 receptor): three times higher | affinity for H1 receptors relative to fexofenadine (histamine H1 receptor): five times higher | substrate of OCT2 [1]: not a substrate | sedative or psychomotor effects [2]: No sedative or psychomotor effects were detected | Clast ([3]; Group 1: healthy, single oral 20 mg, mean ± SD): 0.3 ± 0.1 ng/mL | Clast ([3]; Group 2: mild, single oral 20 mg, mean ± SD): 0.8 ± 0.3 ng/mL | Clast ([3]; Group 3: moderate, single oral 20 mg, mean ± SD): 0.4 ± 0.1 ng/mL | Clast ([3]; Group 4: severe, single oral 20 mg, mean ± SD): 1.5 ± 1.1 ng/mL | amount in the plasma after 24 h relative to Cmax ([3]; all the groups, single oral 20 mg): less than 5 % of the Cmax | AUClast, geometric mean ratio [3, 13]: 1.34 | AUC∞, geometric mean ratio [3, 13]: 1.36 | Cmax, geometric mean ratio [3, 13]: 1.24 | tmax, difference of median values [3, 13]: 0.00 | AUClast, geometric mean ratio [3, 14]: 1.94 | AUC∞, geometric mean ratio [3, 14]: 1.94 | Cmax, geometric mean ratio [3, 14]: 2.00 | tmax, difference of median values [3, 14]: 0.75 | AUClast, geometric mean ratio [3, 15]: 2.11 | AUC∞, geometric mean ratio [3, 15]: 2.15 | Cmax, geometric mean ratio [3, 15]: 1.59 | tmax, difference of median values [3, 15]: 0.00 | CL renal [3, 16]: 145 mL/min | CL renal [3, 17]: 116 mL/min | CL renal [3, 18]: 91.5 mL/min | CL renal [3, 19]: 67.2 mL/min | AUC(0-inf) [3, 20]: 959 ng·h/mL | AUC(0-inf) [3, 21]: 1510 ng·h/mL | Cmax [3, 20]: 167 ng/mL | Cmax [3, 21]: 214 ng/mL | Tmax ([3]; oral, median, Reference (group 1: healthy)): 1.5 h | Tmax ([3]; oral, median, Test group 2: mild): 1.5 h | Tmax ([3]; oral, median, Test group 3: moderate): 2.25 h | Tmax ([3]; oral, median, Test group 4: severe): 1.5 h | AUC(0-t) ([3]; po, Group 1: healthy (GFR >80), single oral 20 mg, mean ± SD): 733 ± 260 ng·h/mL | AUC(0-t) ([3]; po, Group 2: mild renal insufficiency (GFR 50–80), single oral 20 mg, mean ± SD): 947 ± 148 ng·h/mL | AUC(0-t) ([3]; po, Group 3: moderate renal insufficiency (GFR 30–50), single oral 20 mg, mean ± SD): 1380 ng·h/mL | AUC(0-t) ([3]; po, Group 4: severe renal insufficiency (GFR ≤30), single oral 20 mg, mean ± SD): 1650 ng·h/mL | AUC(0-inf) [3, 16]: 737 ± 261 ng·h/mL | AUC(0-inf) [3, 17]: 967 ± 140 ng·h/mL | AUC(0-inf) [3, 18]: 1380 ng·h/mL | AUC(0-inf) [3, 19]: 1710 ng·h/mL | CL/F [3, 16]: 495 mL/min | CL/F [3, 17]: 351 mL/min | CL/F [3, 18]: 248 mL/min | CL/F [3, 19]: 271 mL/min | Cmax [3, 16]: 144 ± 57.8 ng/mL | Cmax [3, 17]: 172 ± 45 ng/mL | Cmax [3, 18]: 271 ± 30.4 ng/mL | Cmax [3, 19]: 229 ± 81.8 ng/mL | Vd/F [3, 16]: 383 ± 122 L | Vd/F [3, 17]: 462 ± 244 L | Vd/F [3, 18]: 223 ± 55.7 L | Vd/F [3, 19]: 351 ± 193 L | Tmax ([3]; po, Group 1: healthy, single oral 20 mg, median (range)): 1.5 h | Tmax ([3]; po, Group 2: mild, single oral 20 mg, median (range)): 1.5 h | Tmax ([3]; po, Group 3: moderate, single oral 20 mg, median (range)): 2.25 h | Tmax ([3]; po, Group 4: severe, single oral 20 mg, median (range)): 1.5 h | half-life [3, 16]: 9.26 ± 2.79 h | half-life [3, 17]: 15.1 ± 7.66 h | half-life [3, 18]: 10.5 ± 2.34 h | half-life [3, 19]: 18.4 ± 11.4 h | k el [3, 16]: 2.21e-05 s⁻¹ | k el [3, 17]: 1.65e-05 s⁻¹ | k el [3, 18]: 1.92e-05 s⁻¹ | k el [3, 19]: 1.39e-05 s⁻¹ | tolerability (Safety evaluations; 20 mg oral dose, healthy and renally impaired subjects): well-tolerated | subjects with outlier ECG results (Safety evaluations; all 24 subjects, single oral 20 mg): 20.8% | subjects with outlier ECG results (Safety evaluations; each of the mild, moderate, and severe impairment groups): 16.7% | subjects with outlier ECG results (Safety evaluations; healthy group): 33.3% | mean blood glucose concentration (Safety evaluations; mildly impaired group, end of study, reference range 60–115 mg/dL): 120.8 mg/dL | plasma protein binding [4]: comparable values were found among the renal impairment groups | substrate of OAT1 [5]: not a substrate | substrate of BCRP [6]: not a substrate | Urine concentrations of bilastine ([7]; 0–12 h, Group 1: healthy, single oral 20 mg): 4,387.5 ± 3,358.4 ng/mL | Urine concentrations of bilastine ([7]; 0–12 h, Group 2: mild): 4,824.1 ± 2,073.0 ng/mL | Urine concentrations of bilastine ([7]; 0–12 h, Group 3: moderate): 7,184.3 ± 3,843.4 ng/mL | Urine concentrations of bilastine ([7]; 0–12 h, Group 4: severe): 3,469.8 ± 2,066.2 ng/mL | Urine concentrations of bilastine ([7]; 12–24 h, Group 1: healthy): 531.7 ± 342.0 ng/mL | Urine concentrations of bilastine ([7]; 12–24 h, Group 2: mild): 597.7 ± 159.2 ng/mL | Urine concentrations of bilastine ([7]; 12–24 h, Group 3: moderate): 472.9 ± 221.9 ng/mL | Urine concentrations of bilastine ([7]; 12–24 h, Group 4: severe): 813.0 ± 567.5 ng/mL | Urine concentrations of bilastine ([7]; 24–48 h, Group 1: healthy): 103.4 ± 38.6 ng/mL | Urine concentrations of bilastine ([7]; 24–48 h, Group 2: mild): 159.3 ± 43.3 ng/mL | Urine concentrations of bilastine ([7]; 24–48 h, Group 3: moderate): 126.7 ± 81.1 ng/mL | Urine concentrations of bilastine ([7]; 24–48 h, Group 4: severe): 260.4 ± 212.1 ng/mL | Urine concentrations of bilastine ([7]; 48–72 h, Group 1: healthy): 20.9 ± 10.0 ng/mL | Urine concentrations of bilastine ([7]; 48–72 h, Group 2: mild): 49.3 ± 40.7 ng/mL | Urine concentrations of bilastine ([7]; 48–72 h, Group 3: moderate): 30.3 ± 7.4 ng/mL | Urine concentrations of bilastine ([7]; 48–72 h, Group 4: severe): 97.8 ± 69.3 ng/mL | time by which urinary excretion was essentially complete ([7]; single oral 20 mg, most excreted in the first 12 h): up to 72 h | affinity for histamine receptor subtypes H2, H3, and H4 [8]: does not show affinity | affinity for 30 other receptors [9]: does not show affinity | substrate of OAT3 [10]: not a substrate | metabolism [11]: not metabolized | AUC∞, mean estimated exposure (safety margin) [12]: 4,225.6 ng·h/mL

— article PMC3751212 (Clinical Drug Investigation, 2013)
